Test results published in ChEMBL document CHEMBL4808225, “Discovery and Characterization of Selective and Ligand-Efficient DYRK Inhibitors” (J Med Chem, 2021).
Values after ≈ are worked out from the molar mass of the structure shown.

Experiments:
[1] = Metabolic stability in human liver microsomes; format: ADME, Microsome; settings: read-out: Stabilty
[2] = Metabolic stability in rat liver microsomes; format: ADME, Microsome; settings: read-out: Stabilty
[3] = Thermodynamic solubility of the compound at pH 6.8; format: physicochemical; settings: buffer, read-out: Therm_solubility
In short: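 Thermodynamic solubility measured at pH 6.8 in a single experiment, reported in […].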

[4] = molecular target: Dual specificity tyrosine-phosphorylation-regulated kinase 1B (Homo sapiens) (UniProt Q9Y463); experiment: Inhibition of wild-type human full length DYRK1B (M1 to S629 residues) expressed in bacterial expression system assessed as remaining activity at 1 uM by Kinomescan method relative to control
In short: (§1)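 KINOMEscan competition binding panel run with inhibitor at 1 μM; read-out is remaining kinase activity (percent of control).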

[5] = molecular target: T1, Dual specificity tyrosine-phosphorylation-regulated kinase 2 (Homo sapiens) (UniProt Q92630); experiment: Inhibition of wild-type human full length DYRK2 (M1 to S528 residues) expressed in mammalian expression system assessed as remaining activity at 1 uM by Kinomescan method relative to control; in short: as §1
T1 sequence (whole entry): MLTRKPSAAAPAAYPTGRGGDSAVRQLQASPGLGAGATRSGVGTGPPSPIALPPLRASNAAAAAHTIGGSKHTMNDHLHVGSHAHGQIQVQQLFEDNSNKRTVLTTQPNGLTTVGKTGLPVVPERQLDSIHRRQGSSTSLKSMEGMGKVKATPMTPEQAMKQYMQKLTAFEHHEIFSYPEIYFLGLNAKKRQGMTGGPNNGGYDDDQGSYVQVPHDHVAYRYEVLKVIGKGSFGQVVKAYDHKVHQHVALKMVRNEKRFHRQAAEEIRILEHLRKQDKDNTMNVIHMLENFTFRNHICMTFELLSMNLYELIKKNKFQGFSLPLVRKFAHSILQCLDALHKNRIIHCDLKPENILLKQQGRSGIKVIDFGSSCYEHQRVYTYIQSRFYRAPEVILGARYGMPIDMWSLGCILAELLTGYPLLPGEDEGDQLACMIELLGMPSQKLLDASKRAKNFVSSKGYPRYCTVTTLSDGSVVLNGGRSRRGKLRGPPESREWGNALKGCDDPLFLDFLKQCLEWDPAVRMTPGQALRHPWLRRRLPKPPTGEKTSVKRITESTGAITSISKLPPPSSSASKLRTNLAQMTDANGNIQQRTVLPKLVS

[6] = molecular target: T2, Dual specificity protein kinase CLK1 (Homo sapiens, UniProt P49759); experiment: Inhibition of wild-type human full length CLK1 (M1 to I484 residues) expressed in bacterial expression system assessed as remaining activity at 1 uM by Kinomescan method relative to control; in short: as §1
[7] = molecular target: Dual specificity protein kinase CLK2 (Homo sapiens) (UniProt P49760); experiment: Inhibition of wild-type human partial length CLK2 (D144 to R498 residues) expressed in bacterial expression system assessed as remaining activity at 1 uM by Kinomescan method relative to control; in short: as §1
[8] = molecular target: Dual specificity protein kinase CLK3 (Homo sapiens) (UniProt P49761); experiment: Inhibition of wild-type human full length CLK3 (M1 to R490 residues) expressed in bacterial expression system assessed as remaining activity at 1 uM by Kinomescan method relative to control; in short: as §1
[9] = molecular target: Dual specificity protein kinase CLK4 (Homo sapiens, UniProt Q9HAZ1); experiment: Binding affinity to wild-type human partial length CLK4 (R135 to K481 residues) expressed in bacterial expression system measured after 1 hr by competitive binding assay
[10] = molecular target: T2, Dual specificity protein kinase CLK1; experiment: Binding affinity to wild-type human full length CLK1 (M1 to I484 residues) expressed in bacterial expression system measured after 1 hr by competitive binding assay
[11] = molecular target: T3, Dual specificity tyrosine-phosphorylation-regulated kinase 2 (Homo sapiens, UniProt Q92630); experiment: Binding affinity to wild-type human full length DYRK2 (M1 to S528 residues) expressed in mammalian expression system measured after 1 hr by competitive binding assay
T3 sequence (Q92630 whole entry): T1 sequence (whole entry)

[12] = molecular target: Calcium/calmodulin-dependent protein kinase type 1B (Homo sapiens, UniProt Q6P2M8); experiment: Binding affinity to wild-type human partial length CAMK1B (W9 to A311 residues) expressed in mammalian expression system measured after 1 hr by competitive binding assay
[13] = molecular target: STE20/SPS1-related proline-alanine-rich protein kinase (Homo sapiens, UniProt Q9UEW8); experiment: Binding affinity to wild-type human partial length STK39 (P43 to I357 residues) expressed in mammalian expression system measured after 1 hr by competitive binding assay
[14] = molecular target: Serine/threonine-protein kinase WNK2 (Homo sapiens, UniProt Q9Y3S1); experiment: Binding affinity to wild-type human partial length WNK2 (V47 to D482 residues) expressed in mammalian expression system measured after 1 hr by competitive binding assay
[15] = Half life in Sprague-Dawley rat at 1 mg/kg, iv; format: ADME, organism-based; settings: in vivo
In short: (§2)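 Single intravenous dose of 1 mg/kg given to fed Sprague–Dawley rats (n = 3); plasma and brain samples collected for pharmacokinetic parameters, with total brain:plasma ratio computed.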

[16] = Tmax in Sprague-Dawley rat at 1 mg/kg, iv; format: ADME, organism-based; settings: in vivo; in short: as §2
[17] = Cmax in Sprague-Dawley rat at 1 mg/kg, iv; format: ADME, organism-based; set-up: route intravenous, dose 1 mg/kg; settings: in vivo; in short: as §2
[18] = AUClast in Sprague-Dawley rat at 1 mg/kg, iv; format: ADME, organism-based; set-up: route intravenous, time 0 - last, dose 1 mg/kg; settings: in vivo; in short: as §2
[19] = AUC infinity in Sprague-Dawley rat at 1 mg/kg, iv; format: ADME, organism-based; set-up: time infinity, route intravenous, dose 1 mg/kg; settings: in vivo; in short: as §2
[20] = MRT in Sprague-Dawley rat at 1 mg/kg, iv; format: ADME, organism-based; settings: in vivo; in short: as §2
[21] = Initial plasma concentration in Sprague-Dawley rat at 1 mg/kg, iv; format: ADME, organism-based; settings: in vivo; in short: as §2
[22] = Toxicity in Sprague-Dawley rat assessed as adverse effect at 1 mg/kg, iv; format: organism-based; settings: in vivo
In short: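 Fed Sprague–Dawley rats (n = 3) received one 1 mg/kg iv dose; adverse effects were recorded during the pharmacokinetic study.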

[23] = Ratio of drug concentration in brain to plasma in Sprague-Dawley rat at 1 mg/kg, iv; format: ADME, organism-based; in short: as §2

Sequence of Dual specificity protein kinase CLK3 (Homo sapiens) (P49761 whole entry, looked up, the tested form may be a part): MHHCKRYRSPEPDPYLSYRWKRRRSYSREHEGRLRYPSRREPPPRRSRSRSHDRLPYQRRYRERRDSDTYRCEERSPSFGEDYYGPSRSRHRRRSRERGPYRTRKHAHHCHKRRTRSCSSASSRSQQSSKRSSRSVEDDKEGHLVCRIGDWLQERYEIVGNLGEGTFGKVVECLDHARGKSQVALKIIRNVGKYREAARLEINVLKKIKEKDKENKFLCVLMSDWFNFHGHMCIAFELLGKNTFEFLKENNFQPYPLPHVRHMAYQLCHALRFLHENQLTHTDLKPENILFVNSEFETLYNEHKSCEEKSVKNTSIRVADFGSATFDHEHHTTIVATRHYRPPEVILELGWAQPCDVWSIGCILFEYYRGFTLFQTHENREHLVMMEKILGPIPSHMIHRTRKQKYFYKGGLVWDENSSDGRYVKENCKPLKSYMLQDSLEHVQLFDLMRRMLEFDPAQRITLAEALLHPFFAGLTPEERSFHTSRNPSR
Sequence of Serine/threonine-protein kinase WNK2 (Q9Y3S1 whole entry, the tested form may be a part): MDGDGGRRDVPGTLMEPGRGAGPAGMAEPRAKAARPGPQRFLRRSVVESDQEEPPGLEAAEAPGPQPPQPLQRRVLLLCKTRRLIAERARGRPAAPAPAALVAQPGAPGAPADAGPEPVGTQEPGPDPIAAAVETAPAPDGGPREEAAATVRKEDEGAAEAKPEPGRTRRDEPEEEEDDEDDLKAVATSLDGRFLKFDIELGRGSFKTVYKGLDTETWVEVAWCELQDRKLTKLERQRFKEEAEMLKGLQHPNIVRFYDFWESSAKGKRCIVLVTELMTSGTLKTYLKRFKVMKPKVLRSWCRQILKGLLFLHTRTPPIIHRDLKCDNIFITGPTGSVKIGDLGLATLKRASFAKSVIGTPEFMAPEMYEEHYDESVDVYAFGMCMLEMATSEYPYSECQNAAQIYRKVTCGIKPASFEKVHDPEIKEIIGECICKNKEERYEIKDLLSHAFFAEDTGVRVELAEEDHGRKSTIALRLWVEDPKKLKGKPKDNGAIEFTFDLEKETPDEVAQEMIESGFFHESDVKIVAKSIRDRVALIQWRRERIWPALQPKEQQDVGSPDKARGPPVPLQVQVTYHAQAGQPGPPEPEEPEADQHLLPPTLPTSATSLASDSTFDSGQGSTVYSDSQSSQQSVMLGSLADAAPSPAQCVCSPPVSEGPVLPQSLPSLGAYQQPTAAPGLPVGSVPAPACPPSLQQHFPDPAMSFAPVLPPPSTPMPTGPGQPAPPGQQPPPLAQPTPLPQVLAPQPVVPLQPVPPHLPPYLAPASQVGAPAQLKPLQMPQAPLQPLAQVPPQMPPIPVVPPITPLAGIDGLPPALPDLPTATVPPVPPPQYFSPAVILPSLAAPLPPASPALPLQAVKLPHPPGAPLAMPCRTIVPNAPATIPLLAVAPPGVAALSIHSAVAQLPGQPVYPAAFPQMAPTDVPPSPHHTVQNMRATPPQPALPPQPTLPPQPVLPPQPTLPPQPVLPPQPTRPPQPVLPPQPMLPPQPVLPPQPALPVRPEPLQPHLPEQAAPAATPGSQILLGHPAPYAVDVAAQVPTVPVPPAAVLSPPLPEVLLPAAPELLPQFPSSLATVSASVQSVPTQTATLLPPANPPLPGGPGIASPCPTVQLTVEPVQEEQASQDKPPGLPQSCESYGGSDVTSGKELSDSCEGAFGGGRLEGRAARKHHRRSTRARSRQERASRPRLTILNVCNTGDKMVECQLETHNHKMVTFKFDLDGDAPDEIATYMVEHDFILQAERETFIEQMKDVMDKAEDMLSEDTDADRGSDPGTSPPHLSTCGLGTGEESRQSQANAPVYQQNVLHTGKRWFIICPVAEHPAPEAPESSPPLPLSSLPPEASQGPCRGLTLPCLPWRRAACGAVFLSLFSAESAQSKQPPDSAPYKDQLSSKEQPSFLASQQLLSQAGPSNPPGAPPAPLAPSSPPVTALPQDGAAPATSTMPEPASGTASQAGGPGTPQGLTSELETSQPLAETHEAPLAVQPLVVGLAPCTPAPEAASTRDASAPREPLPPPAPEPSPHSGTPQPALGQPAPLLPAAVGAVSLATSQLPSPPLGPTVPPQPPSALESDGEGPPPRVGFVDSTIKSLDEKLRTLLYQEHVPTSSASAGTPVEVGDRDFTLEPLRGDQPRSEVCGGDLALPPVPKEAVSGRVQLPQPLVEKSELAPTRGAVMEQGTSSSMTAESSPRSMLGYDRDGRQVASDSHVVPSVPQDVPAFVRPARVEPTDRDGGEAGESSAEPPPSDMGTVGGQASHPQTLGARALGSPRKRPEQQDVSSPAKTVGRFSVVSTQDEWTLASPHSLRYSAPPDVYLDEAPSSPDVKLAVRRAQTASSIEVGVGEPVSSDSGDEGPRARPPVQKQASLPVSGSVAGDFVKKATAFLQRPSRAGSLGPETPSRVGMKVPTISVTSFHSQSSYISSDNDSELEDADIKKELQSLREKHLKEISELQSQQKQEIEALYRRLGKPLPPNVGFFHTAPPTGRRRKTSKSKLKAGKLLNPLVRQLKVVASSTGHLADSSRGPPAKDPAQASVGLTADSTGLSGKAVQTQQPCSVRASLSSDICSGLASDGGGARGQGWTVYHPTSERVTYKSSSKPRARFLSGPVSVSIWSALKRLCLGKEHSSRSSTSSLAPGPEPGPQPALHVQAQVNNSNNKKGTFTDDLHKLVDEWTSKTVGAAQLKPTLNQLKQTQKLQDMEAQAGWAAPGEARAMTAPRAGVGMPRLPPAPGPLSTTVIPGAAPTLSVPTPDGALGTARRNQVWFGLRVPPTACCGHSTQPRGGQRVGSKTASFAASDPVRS
Sequence of Dual specificity protein kinase CLK4 (Q9HAZ1 whole entry, the tested form may be a part): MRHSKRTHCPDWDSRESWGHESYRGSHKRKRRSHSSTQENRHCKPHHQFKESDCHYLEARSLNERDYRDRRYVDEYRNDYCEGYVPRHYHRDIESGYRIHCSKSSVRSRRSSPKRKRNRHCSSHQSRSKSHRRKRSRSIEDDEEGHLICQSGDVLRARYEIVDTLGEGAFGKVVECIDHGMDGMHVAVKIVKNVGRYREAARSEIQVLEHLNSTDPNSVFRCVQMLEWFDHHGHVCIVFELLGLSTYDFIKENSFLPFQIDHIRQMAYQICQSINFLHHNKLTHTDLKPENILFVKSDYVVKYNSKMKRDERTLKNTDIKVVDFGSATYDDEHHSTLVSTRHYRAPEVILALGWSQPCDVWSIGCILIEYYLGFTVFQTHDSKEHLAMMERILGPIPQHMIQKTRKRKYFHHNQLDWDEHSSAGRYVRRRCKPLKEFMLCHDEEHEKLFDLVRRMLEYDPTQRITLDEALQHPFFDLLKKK
Sequence of Dual specificity tyrosine-phosphorylation-regulated kinase 1B (Homo sapiens) (Q9Y463 whole entry, looked up, the tested form may be a part): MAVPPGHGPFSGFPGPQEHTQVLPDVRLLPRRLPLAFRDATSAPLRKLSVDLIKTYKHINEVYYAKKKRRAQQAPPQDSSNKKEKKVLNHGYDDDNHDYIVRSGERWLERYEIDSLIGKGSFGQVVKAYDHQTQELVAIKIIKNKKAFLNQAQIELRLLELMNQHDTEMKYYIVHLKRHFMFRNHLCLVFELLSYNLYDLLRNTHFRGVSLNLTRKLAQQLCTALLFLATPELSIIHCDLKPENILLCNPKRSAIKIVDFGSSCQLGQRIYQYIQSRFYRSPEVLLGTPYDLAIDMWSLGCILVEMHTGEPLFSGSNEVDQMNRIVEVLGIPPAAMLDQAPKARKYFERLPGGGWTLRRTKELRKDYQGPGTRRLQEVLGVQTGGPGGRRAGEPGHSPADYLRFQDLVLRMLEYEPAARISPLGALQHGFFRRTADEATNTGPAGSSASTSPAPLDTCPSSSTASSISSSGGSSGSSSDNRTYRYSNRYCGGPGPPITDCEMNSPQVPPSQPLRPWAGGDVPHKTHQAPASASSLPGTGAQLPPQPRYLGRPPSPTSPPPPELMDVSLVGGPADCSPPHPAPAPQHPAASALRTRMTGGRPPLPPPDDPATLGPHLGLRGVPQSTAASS
Sequence of Calcium/calmodulin-dependent protein kinase type 1B (Q6P2M8 whole entry, the tested form may be a part): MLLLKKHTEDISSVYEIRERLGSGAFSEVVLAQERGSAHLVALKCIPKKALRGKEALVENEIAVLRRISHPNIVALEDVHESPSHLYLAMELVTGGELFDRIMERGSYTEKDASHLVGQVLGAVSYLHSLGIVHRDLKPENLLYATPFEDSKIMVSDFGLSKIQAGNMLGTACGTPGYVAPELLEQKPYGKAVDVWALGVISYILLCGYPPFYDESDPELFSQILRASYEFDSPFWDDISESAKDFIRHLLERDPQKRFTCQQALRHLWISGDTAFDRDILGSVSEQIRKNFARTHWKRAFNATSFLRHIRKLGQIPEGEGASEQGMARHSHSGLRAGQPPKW
Sequence of Dual specificity protein kinase CLK2 (Homo sapiens) (P49760 whole entry, looked up, the tested form may be a part): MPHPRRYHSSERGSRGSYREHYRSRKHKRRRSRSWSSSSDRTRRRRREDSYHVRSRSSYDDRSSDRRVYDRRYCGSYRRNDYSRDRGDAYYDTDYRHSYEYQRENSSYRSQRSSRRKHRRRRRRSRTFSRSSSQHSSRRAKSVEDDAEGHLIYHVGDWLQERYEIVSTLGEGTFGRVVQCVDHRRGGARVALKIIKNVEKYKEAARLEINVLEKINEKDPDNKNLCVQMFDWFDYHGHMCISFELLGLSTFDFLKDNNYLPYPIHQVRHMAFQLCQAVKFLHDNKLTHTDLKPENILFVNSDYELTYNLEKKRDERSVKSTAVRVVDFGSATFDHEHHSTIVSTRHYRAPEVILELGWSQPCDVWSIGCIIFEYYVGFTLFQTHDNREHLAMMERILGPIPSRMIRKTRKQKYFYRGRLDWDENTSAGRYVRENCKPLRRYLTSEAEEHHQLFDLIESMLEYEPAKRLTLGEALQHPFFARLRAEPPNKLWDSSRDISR

`CN(C)c1nccc(-c2cnn3ncccc23)n1` gave a microsomal CLint [1] of 242 µL/min/mg, a microsomal CLint [2] of 231 µL/min/mg and a solubility thermodynamic [3] of 100 µg/mL (≈ 416 µM). For the same molecule, the Activity [4] was 2.7%, the Activity [5] was 19% and the Activity [6] was 7.1%. For the same molecule, the Activity [7] was 9.4%, the Activity [8] was 54% and the Kd [9] was 61 nM. It also gave a Kd [10] of 70 nM, a Kd [11] of 360 nM and a Kd [12] of 10 µM. It also gave a Kd [13] of 10 µM, a Kd [14] of 10 µM and a t1/2 [15] of 12 min. For the same molecule, the Tmax [16] was 1.8 min, the Cmax [17] was 1082.8 ng/mL and the AUClast [18] was 275.3 ng·h/mL. The AUC [19] was 276.4 ng·h/mL, the MRT [20] was 12 min and the C0 [21] was 1331.5 ng/mL. For the same molecule, the Activity [22] was “Non-Toxic” and the BPR [23] was over 0.35.
